Bioassay records (PubChem BioAssay)
Only some compounds are listed: those with a hit (about 4.1% of all), similar ones and a draw of the others.
RGS4 act: RGS4 potentiators or activators, primary screen, cell-based, HEK293 M3R inducible RGS4, calcium flux; B-score at 10 µM; 0.92% of 310,000 active; carbachol calcium flux Fluo4; active compounds read low;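 active = B-score of the integrated calcium signal more than 4 SD below the library mean, with starting fluorescence not abnormally high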;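 also: negative B-score means reduced calcium response which marks RGS4 activation or potentiation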
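Reagent: ECmax carbachol challenge; Test system: M3R-expressing HEK293 line, RGS4 induced by doxycycline; Schedule: overnight RGS4 induction, 30 min dye load 37 °C, 20 min compound RT; Detection: calcium dye Fluo4 fluorescence; Read-out: Agonist-evoked peak-minus-minimum fluorescence over baseline, integrated ratio, B score.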
Kir21 inh: inhibitors of mouse Kir2.1 inward-rectifier potassium channel; B-score at 10 µM; 0.85% of 310,000 active; HEK293-Kir2.1, FluxOR thallium flux fluorescence; active compounds read low; Inward rectifier potassium channel 2 (Mus musculus), P35561;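 active = fluorescence ratio B-score at or below minus 3 SD of library scores, with starting-brightness B-score within 2 SD, cut at about -4.2 in these data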;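 also: channel flux triggered by added potassium and thallium sulfate stimulus; B-score of peak minus minimum fluorescence over baseline after thallium stimulus; more negative B-score means stronger Kir2.1 block with less thallium influx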
MrgX1 agonist: agonists of human MrgX1 receptor, primary screen, HEK293 cells, Fluo-4 calcium flux; Fluo-4 calcium fluorescence, agonist mode; active compounds read high; B-score at 10 µM; 0.44% of 310,000 active; AID 588627, 2011;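 active = calcium response B-score plate-corrected fluorescence ratio at least 3 library SD, with starting fluorescence B-score inside 5 SD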
Target sequence (Q96LB2 whole entry, looked up): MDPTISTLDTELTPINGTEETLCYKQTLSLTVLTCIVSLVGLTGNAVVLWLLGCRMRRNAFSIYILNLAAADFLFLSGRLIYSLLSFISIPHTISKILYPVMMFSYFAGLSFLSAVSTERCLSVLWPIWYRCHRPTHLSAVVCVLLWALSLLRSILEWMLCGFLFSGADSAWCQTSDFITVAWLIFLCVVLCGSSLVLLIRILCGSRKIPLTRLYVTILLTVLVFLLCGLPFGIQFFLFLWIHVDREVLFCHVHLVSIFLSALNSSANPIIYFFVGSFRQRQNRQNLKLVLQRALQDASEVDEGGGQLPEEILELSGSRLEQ
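Material: HEK293 cells stably expressing human MrgX1 receptor | Quantity: 15,000 cells per well | Times: Cells plated overnight, dye loaded 0.5 h 37 °C, 0.5 h room temperature | Measured by: Kinetic Fluo-4 NW fluorescence of intracellular calcium | Control set: Positive and negative controls per plate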
RGS4 block: RGS4 inhibitors, primary screen, cell-based, HEK293 M3R inducible RGS4, calcium flux; Regulator of G-protein signaling 4 (Homo sapiens), P49798; Fluo-4 calcium flux; active compounds read high; triggered by carbachol at its EC20; B-score at 10 µM; 0.45% of 310,000 active; AID 463165, 2010;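 active = B-score, a plate-corrected calcium signal, over three deviations above library mean, with baseline fluorescence within five deviations of library mean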;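 also: RGS4 expression induced by doxycycline in cells with stable M3 receptor; B-score is computed from the integrated fluorescence ratio over baseline after carbachol; higher B-score means a larger calcium signal and so more RGS4 inhibition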
Target sequence (P49798 whole entry, looked up): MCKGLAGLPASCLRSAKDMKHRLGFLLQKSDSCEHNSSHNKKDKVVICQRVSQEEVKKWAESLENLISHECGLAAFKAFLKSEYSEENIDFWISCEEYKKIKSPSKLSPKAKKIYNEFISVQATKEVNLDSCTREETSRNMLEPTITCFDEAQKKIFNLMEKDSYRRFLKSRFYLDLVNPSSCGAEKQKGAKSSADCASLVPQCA
MrgX1 antagonist: antagonists of human MrgX1 receptor, primary screen, HEK293 cells, Fluo-4 calcium flux | B-score at 10 µM | AID 588676, 2011 | BAM8-22 antagonism; active compounds read low | Mas-related G-protein coupled receptor member X1 (Homo sapiens), Q96LB2 | 1.3% of 310,000 active;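 active = calcium-response B-score plate-corrected more than 3 library SD below zero, starting fluorescence within 5 deviations, no agonist response on first addition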;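 also: peak minus trough fluorescence over baseline after final BAM8-22 challenge near maximal dose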
MrgX1 PAM: positive allosteric modulators of MrgX1, primary screen, HEK293 cells, Fluo-4 calcium flux; Mas-related G-protein coupled receptor member X1 (Homo sapiens), Q96LB2; FDSS; active compounds read high; B-score at 10 µM; 0.63% of 310,000 active;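 active = plate-corrected calcium response at least 3 library SD above typical, normal starting fluorescence, not activating the receptor alone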;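 also: compound read alongside a low EC10 to EC30 dose of BAM8-22 agonist; peak minus trough fluorescence over baseline measured at the second addition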
RGS4 activ val: reduced carbachol calcium response, RGS4-induced M3R cells, confirmation, RGS4 activator project, cell-based, HEK293 M3R/RGS4 inducible, calcium flux, duplicate; carbachol calcium flux Fluo4; inhibition, % at 10 µM; shares compounds with RGS4 act; 89% of 1,100 active;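 active = inhibition above 3 SD of the buffer control wells, cut at about 41% in these data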;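 also: signal is the integrated peak-minus-minimum Fluo4 fluorescence over baseline ratio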
RGS4 act ctr: RGS4 activator counter-screen hit in non-induced cells. shares compounds with RGS4 act. HEK293 M3R non-induced RGS4, Fluo4 calcium flux; after carbachol challenge at its EC90. inhibition, % at 10 µM. 82% of 1,100 active;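 active = inhibition exceeding 3 SD of buffer-only control wells, cut at about 26% in these data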;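 also: percent drop in integrated peak-minus-baseline over baseline Fluo4 ratio after carbachol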
Starred values were filed as active, the others as inactive; i = inactive; / = not tested or not shown.

SMILES | RGS4 act | Kir21 inh | MrgX1 agonist | RGS4 block | MrgX1 antagonist | MrgX1 PAM | RGS4 activ val | RGS4 act ctr
CC(C)(C)OC(=O)NC1CC2CCCC(C1)N2Cc1ccccc1 (stereo unspecified) | -9.7* | 0.17 | / | i | / | / | 91.5* | 88.8*
CN(/C=C/C(=C\C=[N+](C)c1ccccc1)OCCCS(=O)(=O)[O-])c1ccccc1 | i | -4.57 | i | i | i | i | / | /
O=c1[nH]c2ccccc2n1C1=CCCC1 | i | 1.37 | i | i | i | i | / | /
N#C/C(=C\N1CCCCC1)S(=O)(=O)c1ccc(Cl)cc1 | i | 0.92 | i | i | i | i | / | /
CCc1ccc(S(=O)(=O)NCCc2csc(C)n2)s1 | i | -0.8 | i | i | i | i | / | /
CC(OC(=O)c1cc(S(=O)(=O)N2CCOCC2)ccc1F)C(=O)NC1CCCCC1C (stereo unspecified) | i | 2.44 | i | i | i | i | / | /
COc1cccc(/C=N/n2c(-c3n[nH]c4c3CCC4)n[nH]c2=S)c1O | -9.07* | -3.58 | i | i | i | i | 93.5* | 93.3*
O=C(c1ccc2c(Cl)c3c(nc2c1)CCCC3)N1CCN(c2ccc(F)cc2)CC1 | -9.23* | 0.4 | i | i | i | i | 91.5* | 86.3*
CS(=O)(=O)Nc1cccc(C(=O)CC2(O)C(=O)Nc3ccc(Br)cc32)c1 (stereo unspecified) | i | -0.41 | i | i | i | i | / | /
CN(C)CCCNC(=O)N1c2ccccc2Sc2ccccc21 | -11.3* | -0.73 | i | i | i | i | 92.0* | 90.8*
CN(C(=O)c1ccc(OC2CCN(CCc3ccccc3)CC2)cc1)C1CCCCC1 | -8.92* | -1.76 | i | i | i | i | 0.0 | 0.0
COc1ccccc1CCNC(=O)C(=O)NCC1CCCN1S(=O)(=O)c1ccccc1 (stereo unspecified) | -10.9* | 0.53 | i | i | -4.52* | i | 79.5* | 83.8*
CC1(C)CC(=O)C(C(c2ccncc2)C2C(=O)CC(C)(C)CC2=O)C(=O)C1 | i | -0.31 | i | i | i | i | / | /
Oc1ccccc1-c1nc(NC2CCCC2)c2ccccc2n1 | -7.8* | 1.19 | i | i | i | i | 73.5* | 59.3*
O=C(CSc1nnc(-c2ccc(O)cc2)n1Cc1ccco1)c1cccs1 | i | -0.66 | i | i | i | i | / | /
CCN1CCN(CCCOc2ccccc2-c2ccccc2)CC1 | i | 0.34 | i | i | i | i | / | /
COc1ccc(-n2ccnc2)cc1 | i | 0.46 | i | i | i | i | / | /
CCCc1nc2ccccc2c(C(=O)OCC(=O)N2CCc3ccccc32)c1CC | -8.59* | -1.32 | i | i | i | i | 84.5* | 83.8*
O=S(=O)(Cc1ccc(Cl)cc1)NCC1CCCO1 (stereo unspecified) | i | -0.21 | i | i | i | i | / | /
CCN(CC)CCCOC(=O)C1(c2ccccc2)CCCC1 | -10.8* | -2.01 | i | i | i | i | 95.0* | 92.8*
CN(C)c1ccc(/C=N/n2c(-c3ccccc3Br)n[nH]c2=S)cc1 | -12* | 0.45 | i | i | i | i | 93.5* | 93.8*
